TAAR1 antag = human TAAR1 antagonists, primary screen, Fluo-8 calcium fluorescence, CHO RD-HGA16 cells. actives 1.5% (n = 360,000). antagonist. AID 624466, 2012. Trace amine-associated receptor 1 (Homo sapiens), Q96RJ0. inhibition, % at 3 µM;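 active = inhibition above a per-plate cutoff, the mean inhibition of test compounds on that plate plus 3 SD, cut at about 49% in these data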;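 also: 0% = DMSO plus EC80 beta-PEA response and 100% = DMSO alone without agonist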
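System: CHO RD-HGA16 cells bearing hTAAR1. Reagent: EC80 β-phenethylamine stimulus. Schedule: seeding 17-24 h prior, 75-min 37 °C, 30-min RT dye loading. Signal: Fluo-8 intracellular calcium dye fluorescence, real-time kinetic reads. Read-out: % inhibition from peak post-agonist over basal fluorescence ratio. Benchmarks: vehicle wells and EC80 agonist wells. Replicates: n of 1.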
TRPML3 agonist = human TRPML3 channel agonists, primary screen, cell-based, HEK293 TRPML3-YFP, Fluo-8 calcium fluorescence, 3 µM; 100% = the carbachol control signal; activation, % at 3 µM; actives 0.29% (n = 220,000);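 active = activation above its plate's cutoff, the mean activation of the plate's test wells plus 3 SD, cut at about 12% in these data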;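 also: 0% = DMSO only wells and 100% = carbachol wells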
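Material: HEK293 cells stably carrying human TRPML3-YFP; compound dosing: single dose, 3 µM final nominal compound, 0.3% DMSO final; incubation: 1-h 37 °C dye load, 5-s basal, 120-s post-compound reads; technique: Fluo-8 intracellular calcium fluorescence, excitation 470-495 nm, emission 515-575 nm; read-out basis: percent activation from peak-to-basal fluorescence ratio, scaled between DMSO and carbachol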
GPR7 antagonist = GPR7 receptor antagonists, primary screen, cell-based, fluorescence, single concentration. Neuropeptides B/W receptor type 1 (Homo sapiens), P48145. GPR7-expressing cells, fluorescence antagonist assay. inhibition, % at 4.4 µM. actives 1.1% (n = 290,000); in the data active = inhibition above about 16%, passing the limit was not always enough;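 also: cells stimulated with the agonist NPW; 0% = agonist with vehicle and 100% = vehicle without agonist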
TRPN1 ag = zebrafish TRPN1 channel agonists, primary screen, cell-based, HEK293, calcium fluorescence; AID 1424, 2008; actives 0.18% (n = 220,000); activation, % at 3 µM; HEK293 zebrafish TRPN1-YFP, Fluo-8 calcium fluorescence; 100% = response to 87 µM carbachol; transient receptor potential cation channel N1 (TRPN1/NompC), Danio rerio;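 active = activation above its plate's cutoff, the mean activation of test wells on that plate plus 3 SD, cut at about 19% in these data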;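 also: 0% = DMSO alone and 100% = 87 µM carbachol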
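System: zebrafish TRPN1-YFP in HEK293 cells / Dosing: 3 µM single point / Timing: dye loading 1 h at 37 °C, then 30 min room temperature / Signal: Fluo-8 calcium fluorescence, excitation 470-495 nm, emission 515-575 nm / Read-out basis: percent activation from peak over basal fluorescence ratio, control-normalized / Control set: high carbachol 87 µM, low DMSO alone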
LANA-H2A inh = blockers of LANA interaction with H2A/H2B – biochemical, FP readout, HTS, primary screen; Protein LANA1 (Human herpesvirus 8 type P (isolate GK18)), Q9QR71; cell-free LANA-H2A/H2B peptide, fluorescence polarization; inhibition, % (no concentration beside the values); actives 0.6% (n = 320,000); AID 2629, 2010; in the data active = inhibition mostly above about 10%, no sharp cut-off; inactive = mostly below about 6.7%
Target sequence (Q9QR71 whole entry, looked up): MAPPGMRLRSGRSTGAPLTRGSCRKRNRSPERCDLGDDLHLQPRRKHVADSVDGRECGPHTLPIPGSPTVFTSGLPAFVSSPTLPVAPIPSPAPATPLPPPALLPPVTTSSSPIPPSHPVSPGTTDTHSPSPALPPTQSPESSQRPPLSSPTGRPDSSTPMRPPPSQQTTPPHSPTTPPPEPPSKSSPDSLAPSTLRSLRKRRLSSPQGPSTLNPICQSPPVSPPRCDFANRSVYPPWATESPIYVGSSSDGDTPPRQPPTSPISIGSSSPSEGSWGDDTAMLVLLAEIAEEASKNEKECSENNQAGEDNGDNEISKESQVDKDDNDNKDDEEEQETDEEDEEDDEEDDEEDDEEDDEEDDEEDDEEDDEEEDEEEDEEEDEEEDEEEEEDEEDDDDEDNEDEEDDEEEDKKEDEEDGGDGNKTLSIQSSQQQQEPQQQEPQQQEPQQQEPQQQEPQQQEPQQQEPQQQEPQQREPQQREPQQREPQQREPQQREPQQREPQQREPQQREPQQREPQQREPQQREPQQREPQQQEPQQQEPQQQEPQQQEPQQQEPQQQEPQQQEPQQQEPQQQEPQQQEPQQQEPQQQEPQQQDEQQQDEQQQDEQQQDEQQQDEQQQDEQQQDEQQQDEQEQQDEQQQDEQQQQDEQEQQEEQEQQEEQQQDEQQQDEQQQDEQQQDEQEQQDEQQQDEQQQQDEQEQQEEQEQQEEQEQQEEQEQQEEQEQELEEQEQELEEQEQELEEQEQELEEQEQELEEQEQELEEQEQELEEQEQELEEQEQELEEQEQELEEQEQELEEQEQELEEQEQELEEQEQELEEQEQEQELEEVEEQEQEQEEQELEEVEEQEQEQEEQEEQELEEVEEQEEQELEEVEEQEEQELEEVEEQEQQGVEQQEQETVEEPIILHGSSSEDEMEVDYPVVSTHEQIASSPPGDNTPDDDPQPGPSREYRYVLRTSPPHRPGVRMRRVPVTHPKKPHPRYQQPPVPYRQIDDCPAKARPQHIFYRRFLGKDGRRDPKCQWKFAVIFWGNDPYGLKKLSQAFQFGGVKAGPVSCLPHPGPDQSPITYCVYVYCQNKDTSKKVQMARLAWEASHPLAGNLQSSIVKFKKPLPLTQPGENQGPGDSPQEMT
TAAR1 ag = human TAAR1 agonists, primary screen, Fluo-8 calcium fluorescence, CHO RD-HGA16 cells; actives 0.99% (n = 360,000); Trace amine-associated receptor 1 (Homo sapiens), Q96RJ0; vehicle wells 0%, saturating PEA agonist 100%; activation, % at 3 µM;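 active = activation above the mean activation of all test compounds in the run plus 3 SD, cut at about 38% in these data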
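System: CHO-derived RD-HGA16 cells with stable Gα16 and human TAAR1 / Times: 17-24 h plating, Fluo-8 75 min 37 °C, 30 min RT / Technique: calcium-sensitive Fluo-8 signal, excitation 470-495, emission 515-575 nm / Measure: % activation relative to PEA EC100 response / Benchmarks: DMSO and PEA EC100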
Active calls of the source: *; · = no result shown. Hits are enriched below; roughly 3.4% of the tested compounds scored in any of these assays.

SMILES	TAAR1 antag	TRPML3 agonist	GPR7 antagonist	TRPN1 ag	LANA-H2A inh	TAAR1 ag
Cc1cccc(C(=O)c2cnc3ccccc3c2-c2ccccc2)c1	49*	0	3	-2	1	11
CSc1nccc(NC(=O)c2cccc(Br)c2)n1	8	·	23	·	-3	48*
O=C(NC1CCCC1)[C@@H]1CCCN1C(=O)[C@@H](NC(=O)N1CCOCC1)C1CCCCC1	7	·	·	·	·	2
O=C(C(=O)N1CCC(CNC(=O)c2cccs2)CC1)c1cc2ccccc2o1	-8	·	·	·	·	0
COc1ccc(-c2ccc3c(c2)O/C(=C\c2ccsc2)C3=O)cn1	-2	·	·	·	6	2
COc1ccc(N(C)S(=O)(=O)c2cccc(C(=O)OCC(=O)c3c(N)n(C)c(=O)n(C)c3=O)c2)cc1	73*	·	·	·	2	18
CCOC(=O)N1CCN(CCC(=O)c2ccc(Cl)cc2)CC1	-6	1	-6	0	6	37*
Cc1ccc(NC(=O)C2=C(c3ccccc3)S(=O)(=O)CCS2(=O)=O)cc1	18	3	34*	3	-1	6
Cc1ccc(OCCNC(=O)[C@@H](Cc2ccccc2)NC(=O)[C@H]2O[C@@H](n3ccc(=O)[nH]c3=O)[C@H](O)[C@@H]2O)cc1C	-22	·	·	·	·	5
CCc1ccc(N/C(SCc2ccccc2C)=C(/C#N)C(=O)NCc2ccco2)cc1	51*	3	-16	2	-8	1
COc1cc(/C=N/Nc2nc3ccccc3[nH]2)ccc1O	21	-1	-12	2	-2	42*
N#Cc1ccc(CSCC(=O)O)cc1	-4	1	-2	2	-1	1
Cc1ccc(-c2ccc(/C=C(\C#N)C(=O)Nc3cc(C)nn3-c3ccccc3)o2)cc1	·	1	-10	-1	23*	·
CCOC(=O)C1(C)CCN1C(=O)c1cc2ccccc2s1 (stereo not given)	-3	·	·	·	·	-1
COc1ccc(N2C(=O)c3n[nH]c(C(C)C)c3C2c2ccc(C)cc2)cc1 (stereo not given)	-29	·	·	·	·	4
Cc1ccc(O)c(-c2cc(-c3ccccc3[N+](=O)[O-])[nH]n2)c1	57*	1	17	0	2	9
Cn1c(COc2ccccc2Br)nc2ccccc21	0	·	1	·	-3	4
O=C(Nc1ccc(-c2csc(Nc3ccc(Cl)cc3)n2)cc1)c1cccc(C(F)(F)F)c1	18	·	·	·	-2	-1
CCOC(=O)Cn1c(=O)oc2cc(S(=O)(=O)NCCc3ccc(C)cc3)ccc21	21	2	-8	4	-2	10
CCOC(=O)C(CN1CCCC1)c1ccccc1 (stereo not given)	14	·	·	·	2	10
COc1ccc(-[n+]2c(C)cc(/C=C3\Sc4ccccc4N3C)cc2C)cc1	62*	7	31*	19*	-99	32
O=C(CN1CCN(c2ccccc2F)CC1)NCc1ccccc1	-2	·	-2	·	33*	1
COc1cc(/C=C2/CC/C(=C/c3ccc(O)c(OC)c3)C2=O)ccc1O	67*	2	-5	3	-24	40*
O=C(Cn1cnc2cc([N+](=O)[O-])ccc2c1=O)Nc1ccccc1Cl	7	0	-13	0	4	-1
